Measurements as given in ChEMBL document CHEMBL1130431, “Synthesis and biochemical evaluation of N-(4-phenylthiazol-2-yl)benzenesulfonamides as high-affinity inhibitors of kynurenine 3-hydroxylase” (J Med Chem, 1997).

Legend:
[1] = target: T1, Kynurenine 3-monooxygenase (Rattus norvegicus, UniProt O88867); assay: Inhibition of rat kidney Kynurenine 3-hydroxylase.
Procedure, shortened: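 The enzyme source was a crude mitochondrial fraction from rat kidney. The assay used 0.1 M K-phosphate pH 7.4 with 100 µM L-kynurenine plus 0.1 µCi L-[3-3H]kynurenine, 200 µM NADPH, and an NADPH-regenerating system, with 30 µg protein. Inhibitor was preincubated 15 min at 37 °C, then the reaction ran 10 min at 37 °C. Charcoal removed substrate and 3H2O was counted.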

[2] = target: Kynurenine 3-monooxygenase (Rattus norvegicus) (UniProt O88867); assay: Compound was evaluated for ex vivo inhibition of Kynurenine 3-hydroxylase activity in liver of rat after injecting perorally; type: tissue-based
Procedure, shortened: (§1)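 Rats got oral doses in 0.1% Tween-80 suspension (0.5 mL/100 g), five or six doses with four or five animals per dose, and were decapitated 2 h later. Kidney or liver was homogenized in 9 volumes of 0.32 M sucrose/5 mM Tris-HCl pH 7.4 with 0.5 mM PMSF. 25 µL homogenate was assayed by [3H]water release with 2 min incubation.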

[3] = target: Kynurenine 3-monooxygenase (Rattus norvegicus) (UniProt O88867); assay: Compound was evaluated for ex vivo inhibition of Kynurenine 3-hydroxylase activity in kidney of rat after injecting perorally; type: tissue-based; procedure, shortened: as §1
[4] = target: T1, Kynurenine 3-monooxygenase; assay: Inhibitory constant against Kynurenine 3-hydroxylase
Procedure, shortened: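 Competitive-inhibition kinetics on rat kidney crude mitochondrial kynurenine 3-hydroxylase. L-[3-3H]kynurenine saturation experiments with NADPH 200 μM plus a glucose 6-phosphate regenerating system, in 0.1 M potassium phosphate pH 7.4 at 37 °C. No preincubation; the enzyme was added to start the reaction. Read-out was tritiated water counted after charcoal removal of substrate. Ki was taken from replots of apparent Km versus inhibitor concentration; three experiments.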

[5] = system: Kynurenine 3-monooxygenase (Meriones unguiculatus); assay: Compound was evaluated for ex vivo inhibition of Kynurenine 3-hydroxylase activity in Liver from Gerbils after injecting perorally; conditions: Gerbillinae
[6] = system: Kynurenine 3-monooxygenase (Meriones unguiculatus); assay: Compound was evaluated for ex vivo inhibition of Kynurenine 3-hydroxylase activity in brain from Gerbils after injecting perorally; conditions: Gerbillinae
[7] = system: Kynurenine 3-monooxygenase (Meriones unguiculatus); assay: Compound was evaluated for ex vivo inhibition of Kynurenine 3-hydroxylase activity in Kidney from Gerbils after injecting perorally; conditions: Gerbillinae

Sequence of Kynurenine 3-monooxygenase (Rattus norvegicus) (O88867 whole entry, looked up): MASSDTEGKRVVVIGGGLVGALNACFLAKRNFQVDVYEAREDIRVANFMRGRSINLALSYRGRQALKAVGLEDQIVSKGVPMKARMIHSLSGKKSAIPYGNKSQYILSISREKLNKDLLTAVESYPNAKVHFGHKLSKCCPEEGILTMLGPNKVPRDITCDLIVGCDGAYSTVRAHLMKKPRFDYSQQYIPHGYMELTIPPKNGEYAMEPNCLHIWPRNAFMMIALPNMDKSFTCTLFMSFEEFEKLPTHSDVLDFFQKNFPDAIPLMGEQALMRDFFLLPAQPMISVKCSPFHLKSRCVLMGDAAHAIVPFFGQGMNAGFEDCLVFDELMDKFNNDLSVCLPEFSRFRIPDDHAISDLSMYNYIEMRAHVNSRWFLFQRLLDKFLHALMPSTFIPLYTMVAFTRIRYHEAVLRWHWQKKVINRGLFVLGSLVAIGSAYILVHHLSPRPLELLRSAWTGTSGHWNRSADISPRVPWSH
T1 sequence (O88867 whole entry): as the sequence (O88867 whole entry, looked up) above

Row | SMILES | IC50 [1] [nM] | other results
1 | COc1ccc(-c2csc(NS(=O)(=O)c3ccc(C)cc3)n2)cc1 | 240 | 
2 | Cc1ccc(S(=O)(=O)Nc2nc(-c3ccc(Cl)c(Cl)c3)cs2)cc1 | 56 | 
3 | O=[N+]([O-])c1cccc(-c2csc(NS(=O)(=O)c3ccccc3)n2)c1 | 200 | 
4 | O=[N+]([O-])c1cccc(-c2csc(NS(=O)(=O)c3ccc(Cl)cc3)n2)c1 | 84 | 
5 | Cc1ccc(-c2csc(NS(=O)(=O)c3ccc(C)cc3)n2)cc1 | 76 | 
6 | Cc1ccc(S(=O)(=O)Nc2nc(-c3ccccc3)cs2)cc1 | 470 | 
7 | CC(C)c1ccc(S(=O)(=O)Nc2nc(-c3cccc([N+](=O)[O-])c3)cs2)cc1 | 990 | 
8 | Nc1ccc(S(=O)(=O)Nc2nc(-c3cccc([N+](=O)[O-])c3)cs2)cc1 | 40 | 
9 | O=C(O)c1[cH-]c(-c2cccc([N+](=O)[O-])c2)[o+]n1 | 2680 | 
10 | Cc1ccc(S(=O)(=O)Nc2nc(-c3cccc([N+](=O)[O-])c3)cs2)cc1 | 48 | ED50 [2]: 33.4 µmol/kg; ED50 [3]: 13.3 µmol/kg
11 | O=[N+]([O-])c1cccc(-c2cc(-c3nn[nH]n3)no2)c1 | 1160 | 
12 | COc1ccc(S(=O)(=O)Nc2nc(-c3cccc([N+](=O)[O-])c3)cs2)cc1 | 51 | ED50 [2]: 9 µmol/kg; ED50 [3]: 3 µmol/kg
13 | COc1ccc(S(=O)(=O)Nc2nc(-c3cccc([N+](=O)[O-])c3)cs2)cc1OC | 37 | Ki [4]: 4.8 nM
14 | NC(CC(=O)c1cccc([N+](=O)[O-])c1)C(=O)O (stereo unspecified) | 774 | 
15 | Nc1ccc(S(=O)(=O)Nc2nc(-c3cc(C(F)(F)F)ccc3F)cs2)cc1 | 19 | ED50 [2]: 4.6 µmol/kg; ED50 [3]: 1.1 µmol/kg
16 | Cc1ccc(S(=O)(=O)Nc2nc(-c3ccc(O)c(C)c3)cs2)cc1 | 114 | 
17 | NC(CC(=O)c1ccc(Cl)c(Cl)c1)C(=O)O (stereo unspecified) | 237 | ED50 [2]: 222 µmol/kg; Ki [4]: 95 nM; ED50 [3]: 25.1 µmol/kg
18 | O=[N+]([O-])c1cccc(-c2csc(NS(=O)(=O)c3ccc(Cl)c(Cl)c3)n2)c1 | 120 | 
19 | COc1ccc(S(=O)(=O)Nc2nc(-c3cc(C(F)(F)F)ccc3F)cs2)cc1OC | 39 | ED50 [2]: 5.3 µmol/kg; ED50 [3]: 6.6 µmol/kg; ED50 [5]: 0.9 µmol/kg; ED50 [6]: 5.2 µmol/kg; ED50 [7]: 1.8 µmol/kg
20 | O=C(O)CCC(=O)c1cccc([N+](=O)[O-])c1 | 5770 | 
21 | Cc1ccc(S(=O)(=O)Nc2nc(-c3ccc(Cl)cc3)cs2)cc1 | 56 | 
